Screens as filed in PubChem BioAssay.
Only some compounds are listed: those with a hit (about 1.3% of all), similar ones and a draw of the others.
Diaphorase inh: diaphorase inhibitors and chemical oxidizers, primary screen, counter-screen for diaphorase-coupled primary assays, biochemical, uHTS, resorufin fluorescence. diaphorase resazurin-to-resorufin fluorescence, NADH, 16 min; bacterial (C. kluyveri) enzyme, not human. inhibition, % at 20 µM. hit rate 0.69% among 190,000;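 active = primary screen inhibition at 20 µM above a set limit, cut at about 50% in these data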
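controls = No-NADH positive control and DMSO neutral control | system = Clostridium kluyveri diaphorase enzyme | timing = reaction incubation of 16 min at room temperature | signal = resorufin fluorescence 544/590 nm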
HKDC1 inhibitor: HKDC1 hexokinase inhibitors, primary screen, biochemical, fluorescence, uHTS. hit rate 0.16% among 340,000. recombinant HKDC1, G6PDH/diaphorase resazurin coupled fluorescence. AID 493160, 2011. inhibition, % at 20 µM;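 active = inhibition above about 35% when tested at 20 µM, limit read from the data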
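Material: recombinant HKDC1 hexokinase; Amount: HKDC1 at 5 µg/mL; Medium: Tris pH 8.0 buffer with MgCl2, Tween-20, BSA, BME; Schedule: 90 min reaction incubation at room temperature, dark; Technique: coupled resazurin fluorescence, excitation 525 nm, emission 613 nm.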
G6PDH CS: L. mesenteroides G6PDH inhibitors, counter-screen for G6PDH-coupled screening assays, biochemical, Leuconostoc mesenteroides enzyme; Purified L. mesenteroides G6PDH, diaphorase/resazurin coupled fluorescence, 45 min; inhibition, % at 5 µM; hit rate 0.12% among 200,000; in the data active = inhibition above about 50%
PfGluPho inh: PfG6PD enzyme inhibitors, primary screen, biochemical, fluorescence intensity, uHTS; glucose-6-phosphate dehydrogenase-6-phosphogluconolactonase (Plasmodium falciparum 3D7); PfGluPho enzyme, NADPH resazurin-diaphorase fluorescence; inhibition, % at 20 µM; hit rate 0.78% among 350,000; AID 504690, 2011;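 active = inhibition reaching at least a set limit at 20 µM in the primary screen, cut at about 59% in these data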
PfG6PD confirm: PfG6PD inhibitors, hit retest, confirmation, biochemical, fluorescence intensity, single concentration | AID 504753, 2011 | inhibition, % at 20 µM | hit rate 34% among 2,400 | recombinant PfGluPho, NADPH-diaphorase-resazurin fluorescence | shares compounds with PfGluPho inh;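 active = inhibition of at least 50% at 20 µM in any single replicate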
Diaphorase 10uM: diaphorase inhibitors and chemical oxidizers, confirmation, counter-screen for P. falciparum G6PD inhibitor project, biochemical, fluorescence intensity, 10 µM NADPH. shares compounds with PfGluPho inh. diaphorase-coupled resazurin reduction, NADPH 10 uM. inhibition, % at 20 µM. hit rate 39% among 820. AID 504862, 2011;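 active = average inhibition reaching 50% or more with the compound at 20 µM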;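 note: resorufin red fluorescence formed as diaphorase reduces resazurin using NADPH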
Diaph ctr 30uM: diaphorase inhibitors and chemical oxidizers, confirmation, counter-screen for P. falciparum G6PD inhibitor project, biochemical, fluorescence intensity, 30 µM NADPH; shares compounds with PfGluPho inh; Diaphorase/resazurin coupled assay, resorufin fluorescence; inhibition, % at 20 µM; hit rate 29% among 820; AID 504863, 2011;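 active = inhibition averaging 50% or more, tested at 20 µM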
Hits are given with their value; . = inactive; / = not tested or not shown.

SMILES | Diaphorase inh | HKDC1 inhibitor | G6PDH CS | PfGluPho inh | PfG6PD confirm | others
Cc1ccc(Cc2c(-c3ccc(Cl)cc3)nc3cc(C)ccn23)cc1 | / | / | / | 96 | .
CN(Cc1ccc(F)cc1)S(=O)(=O)c1nnc(NC(=O)c2ccccc2)s1 | / | . | / | . | /
CC(NCC(=O)Nc1ccccc1C(=O)NC1CC1)c1ccc(S(C)(=O)=O)cc1 (configuration not stated) | / | . | / | . | /
O=C(Nc1ccccc1SC(=O)c1ccccc1)c1ccccc1 | / | / | / | 63.9 | .
Cc1ccc(O)c(-c2cc(-c3ccc(F)cc3)no2)c1 | / | . | / | . | /
CS(=O)(=O)c1ccc(Cl)c(NC(=O)C2CCN(S(=O)(=O)c3cccs3)CC2)c1 | / | . | / | . | /
CCCN(CC1CCCO1)C(=O)c1cc(COc2ccc(F)cc2F)on1 (configuration not stated) | / | . | / | . | /
CN(Cc1ccccc1)S(=O)(=O)c1nnc(NC(=O)c2ccc(F)cc2)s1 | / | . | / | 78 | .
Nc1nc(-c2ccco2)c(-c2ccco2)s1 | . | . | . | . | /
CC(=O)c1cn(CCOc2ccc(F)cc2)c2ccccc12 | / | . | / | . | /
COCCN(CCOC)Cc1c(O)ccc2c1O/C(=C\c1ccc(C)o1)C2=O | / | . | / | 62.9 | .
Cc1ccc(-c2c3c([nH]c(=S)c2C#N)CCCC3)o1 | 50.6 | . | . | 59.4 | .
Cc1cc(/C=C(\C#N)C(=O)NCc2ccccc2)c(C)[nH]1 | / | / | / | . | /
CSc1nc(N)c2cn[nH]c2n1 | / | . | / | . | /
c1ccc(-c2nc3cc4ccccc4cc3[nH]2)nc1 | . | . | . | 89 | .
COc1ccccc1-n1c(SCC(=O)O)nc2c(sc(=S)n2-c2ccc(C)c(C)c2)c1=O | / | . | / | . | /
NC(=O)C1CC(=O)N(c2ccc(OCC(=O)Nc3ccc(F)cc3)cc2)C1 (configuration not stated) | / | . | / | . | /
COC(=O)C1=NNC(C(=O)OC)C1c1ccccc1 (configuration not stated) | / | . | / | . | /
COc1cccc(NC(=O)C(OC(=O)c2ccccc2NS(=O)(=O)c2cccs2)c2ccccc2)c1 (configuration not stated) | . | . | . | 75 | .
O=C(NC1CC1(c1ccccc1)c1ccccc1)c1ccccc1 (configuration not stated) | / | . | / | 77 | .
COc1ccccc1Nc1nnc(SCc2cc(=O)n3ccsc3n2)s1 | . | . | . | 66.7 | .
O=C(Nc1scc(-c2ccccc2)c1C(=O)O)c1ccccc1F | / | . | / | . | /
O=C1N=C(c2ccccc2)S/C1=C\c1cccs1 | . | . | . | 63 | .
CC1CCCCN1CC(=O)Nc1ccc2c(c1)OCO2 (configuration not stated) | / | . | / | . | /
Cn1c(SCC(=O)NCCc2ccccc2)nnc1C1CCCCC1 | / | . | / | . | /
SMILES | Diaphorase inh | HKDC1 inhibitor | G6PDH CS | PfGluPho inh | PfG6PD confirm | others
COc1ccc(C2C(C#N)=C(N)Oc3cc(C)n(Cc4ccco4)c(=O)c32)cc1 (configuration not stated) | . | . | . | . | /
CC(=O)NCc1ccc(C(=O)COC(=O)COc2ccc(Cl)c(C)c2)s1 | / | . | / | . | /
Oc1cccc2c(NC(=S)Nc3ccc(OC(F)F)cc3)cccc12 | . | . | . | 62 | .
CCCCC(=O)N/N=C/c1ccc(Sc2cccc3cccnc23)o1 | . | . | . | 68.1 | .
CS(=O)(=O)c1ccc(NC(=O)c2cccc(S(=O)(=O)N3CCN(Cc4ccccc4)CC3)c2)cc1 | / | . | / | . | /
COc1cc(CNCc2ccco2)ccc1OCc1ccccc1 | . | . | . | . | /
Cc1ccc(-c2nc(N)s[n+]2-c2ccccc2)cc1 | . | . | . | 109.5 | 55.9 | Diaphorase 10uM=.;Diaph ctr 30uM=.
CN1CCc2cccc3c2[C@@H]1Cc1ccc(O)c(O)c1-3 | 69 | . | . | 89 | 86 | Diaphorase 10uM=.;Diaph ctr 30uM=.
CC(C)(C)c1ccc(C(=O)Nc2cccc([N+](=O)[O-])c2)cc1 | . | . | . | 74.0 | .
NS(=O)(=O)c1ccc(CCNC(=O)COC(=O)c2ccc([N+](=O)[O-])o2)cc1 | / | . | / | . | /
Oc1ccc(Nc2ccc3ccccc3c2)cc1 | / | . | / | 63.1 | .
CC(C)(C)c1ccc(C(=O)Nc2sc3c(c2C(=O)O)CCC3)cc1 | . | . | . | 76 | 59 | Diaphorase 10uM=.;Diaph ctr 30uM=.
O=C(Nc1ccc2c(c1)CCC2)c1cc2ccccc2o1 | . | . | . | 88.0 | .
CN(C)C=Nc1ccc([N+](=O)[O-])c2ccccc12 | / | / | / | . | /
